In publication PMC3313489 (European journal of lipid science and technology : EJLST, 2011):
Read-outs that look alike come from different tables or passages of the source.

Columns and labels:
[1] = system: Human neuroblastoma SH-SY5Y cells; experiment: Cell viability, resazurin reduction; type: cell-based; settings: for degeneration of the cells: 10 μM (printed for AA), 72 h, Figure 4C
[2] = target: T1, PMPMEase (Sus scrofa, UniProt Q29550); experiment: PMPMEase enzyme assay with RD-PNB substrate; type: biochemical, porcine; settings: for decrease in PMPMEase inhibitory potency relative to AA: from IC50 values, AA as comparator
T1 sequence (Q29550 19-566): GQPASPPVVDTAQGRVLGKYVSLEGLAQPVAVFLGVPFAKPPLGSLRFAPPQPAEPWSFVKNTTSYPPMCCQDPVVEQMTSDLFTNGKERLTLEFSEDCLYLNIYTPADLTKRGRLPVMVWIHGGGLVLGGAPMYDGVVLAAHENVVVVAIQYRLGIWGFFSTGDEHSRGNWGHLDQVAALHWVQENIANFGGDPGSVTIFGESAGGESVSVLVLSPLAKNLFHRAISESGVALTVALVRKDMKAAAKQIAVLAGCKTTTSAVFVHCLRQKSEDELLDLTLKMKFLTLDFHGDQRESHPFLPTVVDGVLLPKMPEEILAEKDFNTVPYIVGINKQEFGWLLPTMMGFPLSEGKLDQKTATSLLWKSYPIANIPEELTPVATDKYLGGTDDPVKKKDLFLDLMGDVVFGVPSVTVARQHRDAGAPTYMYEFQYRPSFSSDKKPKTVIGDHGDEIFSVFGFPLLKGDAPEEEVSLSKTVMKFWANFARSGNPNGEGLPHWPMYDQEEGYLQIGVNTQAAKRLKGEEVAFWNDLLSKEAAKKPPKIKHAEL

[3] = target: T2, PMPMEase (Homo sapiens, UniProt P23141); experiment: PMPMEase activity in lysates of FFA-treated SH-SY5Y cells; type: cell-based; settings: DMSO-induced degenerated cells, non-specific cytotoxic agent
T2 sequence (P23141 18-567): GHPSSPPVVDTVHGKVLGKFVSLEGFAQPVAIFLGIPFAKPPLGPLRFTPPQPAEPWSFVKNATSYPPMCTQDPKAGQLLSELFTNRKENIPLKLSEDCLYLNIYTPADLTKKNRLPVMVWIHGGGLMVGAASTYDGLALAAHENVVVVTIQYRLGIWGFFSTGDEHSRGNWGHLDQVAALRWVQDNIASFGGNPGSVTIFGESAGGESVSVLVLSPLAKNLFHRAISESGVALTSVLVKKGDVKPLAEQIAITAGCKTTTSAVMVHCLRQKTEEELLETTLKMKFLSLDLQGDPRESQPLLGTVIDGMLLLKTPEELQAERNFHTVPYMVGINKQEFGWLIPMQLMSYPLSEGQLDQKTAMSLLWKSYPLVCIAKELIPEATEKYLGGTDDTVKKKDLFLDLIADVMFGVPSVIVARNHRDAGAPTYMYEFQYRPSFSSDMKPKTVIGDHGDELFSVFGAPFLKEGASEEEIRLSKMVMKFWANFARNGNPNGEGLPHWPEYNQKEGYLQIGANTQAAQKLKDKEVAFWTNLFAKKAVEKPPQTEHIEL
Method in brief: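 SH-SY5Y cells were seeded in 24-well plates at 5 × 10^5 and exposed to fatty acids (0–200 μM) or DMSO for 24 h, then lysed in medium with Triton X-100. Lysate was incubated at 37 °C with RD-PNB in 100 mM Tris-HCl, pH 7.4. Reactions were stopped with methanol on ice and spun, and product was measured by RP-HPLC (UV 260 nm). Means ± S.E.M.; ANOVA with Dunnett's test.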

[4] = purified PMPMEase 5 μg, RD-PNB 1 mM, 37°C, pH 7.4
[5] = purified PMPMEase 5 μg, RD-PNB 1 mM, 15 min pre-incubation, 37°C, pH 7.4

Compound | IC50 [2] [µM] | Ki [2] [µM] | other results
CCCCCCCCCCCCCCCCCCCC(=O)O [Arachidic acid] | > 1000 | > 28 | effect on cell viability (in words) ([1]; 200 μM, 24 h exposure, listed as ARA): no effect on cell viability
CCCCC/C=C\C/C=C\C/C=C\C/C=C\CCCC(=O)O [Arachidonic acid] | 6.6 | – | degeneration of the cells [1]: 99 ± 0.1%
C[S+](C)[O-] [DMSO, dimethylsulfoxide] | – | – | loss of PMPMEase enzyme activity in degenerated cells [3]: 49 ± 3%
CCCCCCCCCC(=O)O [Decanoic acid] | > 1000 | > 28 | –
CC/C=C\C/C=C\C/C=C\C/C=C\C/C=C\C/C=C\CCC(=O)O [Docosahexaenoic acid] | 130 | – | –
CC/C=C\C/C=C\C/C=C\C/C=C\C/C=C\CCCC(=O)O [Eicosapentaenoic acid] | 12 | – | –
CCCCCCCC/C=C/CCCCCCCC(=O)O [Elaidic acid] | > 1000 | > 28 | –
CCCCCCCC/C=C\CCCCCCCCCCCC(=O)O [Erucic acid] | > 1000 | > 28 | –
CCCCCCCCCCCC(=O)O [Lauric acid] | – | – | Ki [2, 4]: 6.5 µM; IC50 [2, 5]: 230 µM
CCCCC/C=C\C/C=C\CCCCCCCC(=O)O [Linoleic acid] | 64 | 1.8 | –
CC/C=C\C/C=C\C/C=C\CCCCCCCC(=O)O [Linolenic acid] | 22 | – | –
CCCCCCCCCCCCCC(=O)O [Myristic acid] | 100 | 2.8 | –
CCCC/C=C\CCCCCCCC(=O)O [Myristoleic acid] | 63 | 1.8 | –
CCCCCCCC(=O)O [Octanoic acid] | > 1000 | > 28 | –
CCCCCCCC/C=C\CCCCCCCC(=O)O [Oleic acid] | 53 | 1.5 | –
CCCCCCCCCCCCCCCC(=O)O [Palmitic acid] | > 1000 | > 28 | –
CCCCCC/C=C\CCCCCCCC(=O)O [Palmitoleic acid] | 37 | 1 | –
CCCCC[C@H](O)/C=C/[C@H]1C=CC(=O)[C@@H]1CCCCCCC(=O)O [Prostaglandin A1] | > 1000 | > 28 | –
CCCCC[C@H](O)/C=C/[C@H]1C=CC(=O)[C@@H]1C/C=C\CCCC(=O)O [Prostaglandin A2] | 420 | – | decrease in PMPMEase inhibitory potency relative to AA [2]: over 63 fold
CCCCC[C@H](O)/C=C/C1=C(CCCCCCC(=O)O)C(=O)CC1 [Prostaglandin B1] | 580 | – | –
CCCCC[C@H](O)/C=C/[C@H]1[C@H](O)CC(=O)[C@@H]1CCCCCCC(=O)O [Prostaglandin E1] | > 1000 | – | –
CCCCC[C@H](O)/C=C/[C@H]1[C@H](O)CC(=O)[C@@H]1C/C=C\CCCC(=O)O [Prostaglandin E2] | > 1000 | – | degeneration of the cells [1]: 34 ± 4.0%; decrease in PMPMEase inhibitory potency relative to AA [2]: > 150 fold
CCCCC[C@H](O)/C=C/[C@@H]1[C@@H](CCCCCCC(=O)O)[C@H](O)C[C@H]1O [Prostaglandin F1β] | – | – | Ki [2, 4]: > 28 µM; IC50 [2, 5]: > 1000 µM
CCCCC[C@H](O)/C=C/[C@@H]1[C@@H](C/C=C\CCCC(=O)O)[C@@H](O)C[C@H]1O [Prostaglandin F2α] | > 1000 | > 28 | degeneration of the cells [1]: 19 ± 5.6%
CCCCCCCCCCCCCCCCCC(=O)O [Stearic acid] | > 1000 | > 28 | –
